Test results as given in ChEMBL document CHEMBL3396959, “Structural requirements for TLR7-selective signaling by 9-(4-piperidinylalkyl)-8-oxoadenine derivatives” (Bioorg Med Chem Lett, 2015).
Activity calls are given as the source filed them. The rule behind the calls is not given here.

Legend:
PBMC [1] = assay: Reduction in IFNalpha production in primary human PBMC at >10 uM after 24 hrs by ELISA method; type: functional, cell-based
Toll-like receptor 8 = biological target: T1, Toll-like receptor 8 (Homo sapiens, UniProt Q9NR97); assay: Activation of human TLR8 expressed in HEK293 cells after 24 hrs by NFkappaB-mediated SEAP reporter gene assay; type: cell-based
T1 sequence (Q9NR97 whole entry): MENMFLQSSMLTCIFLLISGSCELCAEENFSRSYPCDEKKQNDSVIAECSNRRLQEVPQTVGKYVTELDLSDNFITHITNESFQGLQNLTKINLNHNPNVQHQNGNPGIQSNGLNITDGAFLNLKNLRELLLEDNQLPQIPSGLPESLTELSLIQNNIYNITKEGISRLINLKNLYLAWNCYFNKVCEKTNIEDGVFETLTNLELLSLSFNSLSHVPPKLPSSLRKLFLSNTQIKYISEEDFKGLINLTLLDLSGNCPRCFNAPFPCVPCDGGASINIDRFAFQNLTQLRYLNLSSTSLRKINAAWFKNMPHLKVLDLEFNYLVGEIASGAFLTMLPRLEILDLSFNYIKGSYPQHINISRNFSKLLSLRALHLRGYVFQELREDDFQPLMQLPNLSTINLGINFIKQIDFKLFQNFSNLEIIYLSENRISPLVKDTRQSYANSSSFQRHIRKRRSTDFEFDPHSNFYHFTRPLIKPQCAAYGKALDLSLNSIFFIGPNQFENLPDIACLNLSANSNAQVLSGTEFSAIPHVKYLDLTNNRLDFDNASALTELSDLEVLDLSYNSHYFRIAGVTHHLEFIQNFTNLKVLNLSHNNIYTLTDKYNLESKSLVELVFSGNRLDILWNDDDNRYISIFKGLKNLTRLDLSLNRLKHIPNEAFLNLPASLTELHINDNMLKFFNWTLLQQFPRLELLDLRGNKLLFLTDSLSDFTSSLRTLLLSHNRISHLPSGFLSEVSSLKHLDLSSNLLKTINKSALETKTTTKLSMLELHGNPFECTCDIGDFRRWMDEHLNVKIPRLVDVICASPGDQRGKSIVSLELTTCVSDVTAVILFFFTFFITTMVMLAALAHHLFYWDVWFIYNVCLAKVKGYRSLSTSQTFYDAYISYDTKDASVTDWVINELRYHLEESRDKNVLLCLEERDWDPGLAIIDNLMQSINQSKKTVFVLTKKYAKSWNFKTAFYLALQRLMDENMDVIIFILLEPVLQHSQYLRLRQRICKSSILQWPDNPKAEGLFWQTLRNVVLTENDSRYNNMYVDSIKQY
Procedure, shortened: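 HEK293 cells stably transfected with hTLR7 or hTLR8 plus an NF-kB-driven SEAP reporter were kept in DMEM/10% FBS with selection antibiotics. Aqueous compound formulations were added for 24 h, and supernatant SEAP was read colorimetrically. Points were run in triplicate and averaged.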

HEK293 = assay: Toxicity against human TLR8 expressing HEK293 cells after 24 hrs by live/dead fixable aqua staining method; type: cell-based; settings: hek293, 24 h
Procedure, shortened: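 HEK293-hTLR8 reporter cells were stimulated with compound for 24 h. Cells were then incubated with Live/Dead fixable Aqua dye for 30 min, washed extensively, and read for viability by flow cytometry.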

PBMC [2] = assay: Induction of IFNalpha production in primary human PBMC at 0.001 to 10 uM after 24 hrs by ELISA method; type: functional, cell-based
Procedure, shortened: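 Fresh healthy-donor PBMCs were isolated by Ficoll and plated at 0.5 × 10^6 cells/well in RPMI-1640/10% FBS with antibiotics. Aqueous compound formulations were added for 24 h across 0.0001–10 µM. Supernatant IFNa was measured by ELISA. Data are from three donors, each run in triplicate, with SEM shown.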

[3] = Induction of IL6 expression in human HLA-DR(+), CD11c(+) and CD123(-) expressing mDC after 24 hrs by intracellular cytokine staining method; type: functional; design: concentration or dose not given beside the values
Procedure, shortened: (§1)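 PBMCs were stimulated with aqueous compound for 24 h, with GolgiPlug (10 ng/ml) present for the final 6 h. Cells were washed and surface-stained for lineage markers (mDC HLA-DR+ CD11c+ CD123−; pDC HLA-DR+ CD11c− CD123+). They were then permeabilized with Perm/Fix buffer and stained with fluorochrome-conjugated anti-cytokine antibodies for flow cytometry.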

PBMC [4] = assay: Induction of TNFalpha production in primary human PBMC after 24 hrs by ELISA method; type: functional, cell-based
Procedure, shortened: (§2)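 Ficoll-isolated healthy-donor PBMCs at 0.5 × 10^6 cells/well in RPMI-1640/10% FBS were stimulated 24 h with aqueous compound. Supernatant TNFa was assayed with a […]. Data are from three donors in triplicate, with SEM shown.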

PBMC [5] = assay: Induction of TNFalpha production in primary human PBMC at 0.001 to 10 uM after 24 hrs by ELISA method; type: functional, cell-based; procedure, shortened: as §2
Toll-like receptor 7 = biological target: T2, Toll-like receptor 7 (Homo sapiens, UniProt Q9NYK1); assay: Activation of human TLR7 expressed in HEK293 cells after 24 hrs by NFkappaB-mediated SEAP reporter gene assay; type: cell-based
T2 sequence (Q9NYK1 whole entry): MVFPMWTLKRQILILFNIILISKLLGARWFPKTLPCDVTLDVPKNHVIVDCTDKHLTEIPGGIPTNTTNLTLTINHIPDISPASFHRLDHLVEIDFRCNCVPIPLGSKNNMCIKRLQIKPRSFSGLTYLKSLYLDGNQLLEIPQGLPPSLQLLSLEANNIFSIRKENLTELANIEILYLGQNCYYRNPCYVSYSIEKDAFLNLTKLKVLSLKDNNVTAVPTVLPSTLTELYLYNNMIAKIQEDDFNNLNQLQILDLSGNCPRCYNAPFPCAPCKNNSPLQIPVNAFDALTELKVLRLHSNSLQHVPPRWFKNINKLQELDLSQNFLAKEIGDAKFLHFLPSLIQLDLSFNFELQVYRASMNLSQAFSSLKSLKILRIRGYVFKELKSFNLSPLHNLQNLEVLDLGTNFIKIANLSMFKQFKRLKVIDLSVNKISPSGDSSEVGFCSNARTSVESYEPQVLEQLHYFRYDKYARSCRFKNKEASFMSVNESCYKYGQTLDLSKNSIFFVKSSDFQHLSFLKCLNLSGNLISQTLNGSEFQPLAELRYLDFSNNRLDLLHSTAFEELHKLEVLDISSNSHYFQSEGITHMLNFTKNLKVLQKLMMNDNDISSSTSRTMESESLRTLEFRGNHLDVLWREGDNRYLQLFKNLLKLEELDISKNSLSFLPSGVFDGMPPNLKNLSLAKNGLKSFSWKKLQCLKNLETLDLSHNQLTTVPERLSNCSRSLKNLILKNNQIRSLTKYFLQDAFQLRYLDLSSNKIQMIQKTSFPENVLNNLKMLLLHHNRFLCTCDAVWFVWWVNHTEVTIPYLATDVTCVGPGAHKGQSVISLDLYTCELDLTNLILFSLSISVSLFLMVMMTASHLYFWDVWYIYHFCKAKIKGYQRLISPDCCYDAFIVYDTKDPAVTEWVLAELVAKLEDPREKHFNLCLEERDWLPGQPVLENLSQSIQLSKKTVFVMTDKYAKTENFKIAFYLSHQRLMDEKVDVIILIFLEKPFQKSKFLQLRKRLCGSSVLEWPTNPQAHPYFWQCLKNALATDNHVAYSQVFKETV
Procedure, shortened: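 HEK293 cells stably transfected with hTLR7 or hTLR8 plus an NF-kB-driven SEAP reporter were kept in DMEM/10% FBS with selection antibiotics. Aqueous compound formulations were added for 24 h, and supernatant SEAP was read colorimetrically. Points were run in triplicate and averaged. Activity was scaled to the maximum of a reference agonist set at 100%. EC50 was taken from dose-response curves with 95% CI.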

PBMC [6] = assay: Induction of IFNgamma production in primary human PBMC after 24 hrs by ELISA method; type: functional, cell-based
Homo sapiens [7] = organism: Homo sapiens; assay: Induction of INFalpha production in human HLA-DR(+), CD11c(+) and CD123(-) expressing mDC after 24 hrs by intracellular cytokine staining method; type: functional, cell-based; procedure, shortened: as §1
Homo sapiens [8] = organism: Homo sapiens; assay: Induction of INFalpha production in human HLA-DR(+), CD11c(+) and CD123(-) expressing mDC after 24 hrs by […]; type: functional
Homo sapiens [9] = organism: Homo sapiens; assay: Induction of TNFalpha production in human HLA-DR(+), CD11c(-) and CD123(+) expressing pDC after 24 hrs by […]; type: functional
Homo sapiens [10] = organism: Homo sapiens; assay: Induction of INFalpha production in human HLA-DR(+), CD11c(-) and CD123(+) expressing pDC after 24 hrs by intracellular cytokine staining method; type: functional, cell-based; procedure, shortened: as §1
Homo sapiens [11] = organism: Homo sapiens; assay: Induction of apoptosis in human HLA-DR(+), CD11c(-) and CD123(+) expressing pDC at 1 nM after 24 hrs by Annexin-V staining method; type: functional
Procedure, shortened: (§3)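 PBMCs were stimulated for 24 h with compound at doses of 0.01 nM, 1 nM, 100 nM and 10 µM. Cells were phenotyped into mDC (HLA-DR+ CD11c+ CD123−) and pDC (HLA-DR+ CD11c− CD123+) and stained with Annexin-V to read apoptosis by flow cytometry.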

Homo sapiens [12] = organism: Homo sapiens; assay: Induction of INFalpha production in human HLA-DR(+), CD11c(-) and CD123(+) expressing pDC after 24 hrs by […]; type: functional
Homo sapiens [13] = organism: Homo sapiens; assay: Induction of TNFalpha production in human HLA-DR(+), CD11c(+) and CD123(-) expressing mDC after 24 hrs by intracellular cytokine staining
Homo sapiens [14] = organism: Homo sapiens; assay: Induction of TNFalpha production in human HLA-DR(+), CD11c(+) and CD123(-) expressing mDC after 24 hrs by intracellular cytokine staining method; type: functional, cell-based; procedure, shortened: as §1
Homo sapiens [15] = organism: Homo sapiens; assay: Induction of apoptosis in human HLA-DR(+), CD11c(+) and CD123(-) expressing mDC at 1 nM after 24 hrs by Annexin-V staining method; type: functional; procedure, shortened: as §3
Homo sapiens [16] = organism: Homo sapiens; assay: Induction of TNFalpha production in human HLA-DR(+), CD11c(-) and CD123(+) expressing pDC after 24 hrs by intracellular cytokine staining method; type: functional, cell-based; procedure, shortened: as §1

Row | Structure (SMILES) | inhibition (PBMC [1]) | EC50 (Toll-like receptor 8; read-out: EC50) | Activity (HEK293) | Activity (PBMC [2]) | Activity [3] | Activity (PBMC [4]) | Activity (PBMC [5]) | EC50 (Toll-like receptor 7; read-out: EC50) | Activity (PBMC [6]) | further results
1 | CCCCOc1nc(N)c2[nH]c(=O)n(CCC3CCNCC3)c2n1.Cl | Dose-dependent effect | 231000 nM | Non-toxic | Active | 4.91% | Active | Dose-dependent effect | 150 nM | Active | 
2 | CCCCOc1nc(N)c2[nH]c(=O)n(CCCCCC3CCNCC3)c2n1.Cl | Dose-dependent effect |  | Toxic | Active | 31.5% | Active | Dose-dependent effect | 100 nM | Active | Activity (Homo sapiens [7]): Dose-dependent effect; Activity (Homo sapiens [8]): Dose-dependent effect; Activity (Homo sapiens [9]): Dose-dependent effect; Activity (Homo sapiens [10]): Dose-dependent effect; Activity (Homo sapiens [11]): Active; Activity (Homo sapiens [12]): Dose-dependent effect; Activity (Homo sapiens [13]): Dose-dependent effect; Activity (Homo sapiens [14]): Dose-dependent effect; Activity (Homo sapiens [15]): inactive; Activity (Homo sapiens [16]): Dose-dependent effect
3 | CCCCOc1nc(N)c2[nH]c(=O)n(CCCCC3CCNCC3)c2n1.Cl | Dose-dependent effect | 131000 nM | Toxic | Active | 22.3% | Active | Dose-dependent effect | 150 nM | Active | 
4 | CCCCOc1nc(N)c2[nH]c(=O)n(CCCCCCC3CCNCC3)c2n1.Cl | Dose-dependent effect | 29000 nM |  | Active | 28.5% | Active | Dose-dependent effect | 230 nM | Active | 
5 | CCCCOc1nc(N)c2[nH]c(=O)n(CCCC3CCNCC3)c2n1.Cl | Dose-dependent effect | 260000 nM | Non-toxic | Active | 8.27% | Active | Dose-dependent effect | 620 nM | Active | 
6 | CCCCOc1nc(N)c2[nH]c(=O)n(C3CCNCC3)c2n1.Cl |  |  |  | inactive |  | inactive |  |  | inactive | EC50 (Toll-like receptor 8; hek293): Not Active; EC50 (Toll-like receptor 7; hek293): Not Active
